PubChem BioAssay
Active and inactive are the calls of the source.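 The calls were made as follows, unless noted: active = inhibition above 20% together with a positive visual image hit; inconclusive = visual image hit but inhibition not above 20%; inactive = no visual image hit.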

What was measured:
[1] = inhibitors of TNFa-induced NFkB p65 translocation, primary screen, imaging, HUVEC, MLSMR starter and 10KST1 sets (AID 438); conditions: HUVEC TNFa-induced p65 nuclear translocation; cell count: measured here: nuclei count (cytotoxicity indicator), at 2.08 µM; inhibition: at 2 µM, stronger effect = higher value, 0% TNFa-plus-vehicle, 100% no-TNFa wells;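 also: compound added about 3h40 before a 20 min TNFalpha stimulation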;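 as to inhibition: signal is the nuclear over cytoplasmic p65 intensity ratio per well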
[2] = endothelial E-selectin expression blockers – imaging, HUVEC, immunofluorescence, MLSMR starter and 10KST1 sets, primary screen (AID 487;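 active = visually confirmed hit in the image check and inhibition above 20%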;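 as to inhibition: signal is fraction of cell area covered by stained E-selectin grains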;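 as to nuclei count: 100% = median nuclei count of all wells on the same plate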); conditions: HUVEC TNFalpha-induced E-selectin immunofluorescence imaging, at 2 µM; inhibition: stronger effect = higher value; nuclei count: measured here: cell number, toxicity
[3] = Primary imaging screen for DUSP6 inhibitors that restore phospho-Erk in transfected HeLa cells, chemical complementation (AID 609;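 active = compounds giving at least 50% inhibition in the cell-based MKP-3 phosphatase rescue imaging test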;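 as to inhibition: phospho-Erk level distribution per well compared with pooled transfected vehicle control wells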); conditions: HeLa MKP-3 transfected, phospho-Erk imaging KS statistic, at 10 µM, cells stimulated with TPA for 15 min
[4] = molecular target: Dual specificity protein phosphatase 6 (Homo sapiens) (UniProt Q16828); test: as above; conditions: HeLa MKP-3 transfected, phospho-Erk imaging KS statistic; at 10 µM; stronger effect = higher value; cells stimulated with TPA for 15 min
Sequence of Dual specificity protein phosphatase 6 (Homo sapiens) (Q16828 whole entry, looked up): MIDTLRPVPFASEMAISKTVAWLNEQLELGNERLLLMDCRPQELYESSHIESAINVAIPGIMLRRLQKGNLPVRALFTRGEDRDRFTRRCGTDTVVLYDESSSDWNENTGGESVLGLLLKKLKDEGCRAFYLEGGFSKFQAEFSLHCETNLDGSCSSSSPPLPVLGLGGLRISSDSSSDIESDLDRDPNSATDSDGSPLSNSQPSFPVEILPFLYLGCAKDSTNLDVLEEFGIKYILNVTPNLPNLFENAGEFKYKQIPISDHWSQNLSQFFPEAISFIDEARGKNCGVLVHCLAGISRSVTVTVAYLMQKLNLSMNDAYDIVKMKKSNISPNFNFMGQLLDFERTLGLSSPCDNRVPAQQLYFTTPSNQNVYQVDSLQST

[5] = molecular target: Voltage-gated potassium channel subunit beta-2 (Rattus norvegicus) (UniProt P62483); test: inhibitors of rat Kvbeta2 reductase activity – biochemical, NADPH fluorescence, primary screen (AID 622;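 active = fluorescence slope higher than the sample average by over 3 SD, cut at about -0.22 in these data, passing the limit was not always enough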;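 also: slope of raw intensity against log time taken from 70 to 1610 s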); conditions: recombinant KvBeta, 4-cyanobenzaldehyde reduction, at 10 µM, stronger effect = higher value
Sequence of Voltage-gated potassium channel subunit beta-2 (Rattus norvegicus) (P62483 whole entry, looked up): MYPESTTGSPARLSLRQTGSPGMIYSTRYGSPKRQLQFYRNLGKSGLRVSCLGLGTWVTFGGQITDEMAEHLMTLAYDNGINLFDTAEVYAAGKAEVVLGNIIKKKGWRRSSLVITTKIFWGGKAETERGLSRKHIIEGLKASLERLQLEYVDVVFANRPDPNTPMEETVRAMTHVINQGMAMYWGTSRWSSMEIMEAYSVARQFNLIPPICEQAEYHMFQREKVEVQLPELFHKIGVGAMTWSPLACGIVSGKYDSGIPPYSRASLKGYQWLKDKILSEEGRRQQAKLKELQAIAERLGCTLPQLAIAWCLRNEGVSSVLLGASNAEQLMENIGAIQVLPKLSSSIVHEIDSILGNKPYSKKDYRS

[6] = molecular target: Voltage-gated potassium channel subunit beta-2 (Rattus norvegicus) (UniProt P62483); test: enhancers of rat Kvbeta2 NADPH turnover – biochemical, NADPH fluorescence, primary screen (AID 623;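 active = NADPH fluorescence slope more negative than the mean of all samples by about 3 SD, 99.7% confidence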;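 also: fluorescence intensity change per second fitted from 20 to 320 s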); conditions: Recombinant KvBeta, NADPH fluorescence decrease slope, 10 min; at 10 µM; stronger effect = lower value
[7] = molecular target: Muscarinic acetylcholine receptor M4 (Homo sapiens) (UniProt P08173); test: M4-linked GIRK flux change, two-sided – cell-based, HEK293 M4/GIRK, thallium flux, BTC-AM, M4 allosteric agonist project, primary screen (AID 625;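 active = fluorescence slope after compound addition differing from the mean of all tested samples at 99.7% confidence, mostly higher but some lower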;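 also: thallium influx through GIRK channels coupled to M4 in HEK293 cells with BTC-AM dye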); conditions: at 10 µM, actives lie on both sides
Sequence of Muscarinic acetylcholine receptor M4 (Homo sapiens) (P08173 whole entry, looked up): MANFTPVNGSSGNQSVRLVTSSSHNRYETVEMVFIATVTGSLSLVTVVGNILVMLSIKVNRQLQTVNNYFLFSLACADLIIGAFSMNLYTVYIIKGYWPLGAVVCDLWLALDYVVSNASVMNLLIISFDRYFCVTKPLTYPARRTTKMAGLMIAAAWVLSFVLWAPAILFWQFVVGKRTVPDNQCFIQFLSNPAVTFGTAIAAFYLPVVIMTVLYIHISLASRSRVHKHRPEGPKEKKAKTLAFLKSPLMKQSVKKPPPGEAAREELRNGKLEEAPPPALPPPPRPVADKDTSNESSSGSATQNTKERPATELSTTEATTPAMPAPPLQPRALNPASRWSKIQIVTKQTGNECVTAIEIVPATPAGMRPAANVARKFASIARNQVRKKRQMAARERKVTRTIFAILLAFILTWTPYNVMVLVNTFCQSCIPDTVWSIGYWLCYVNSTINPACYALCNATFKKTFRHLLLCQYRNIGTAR
Summary of the method: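 assay system = HEK293 cells with M4 receptor and GIRK channels | medium = pH 7.3 thallium assay buffer | doses = 10 µM final, single point | timing = cells overnight at 37 °C, BTC-AM loading 1 h, reads 2 min total | signal = BTC-AM fluorescence, 1 Hz kinetic reads | read-out = post-addition slope, 15–24 s, of baseline-normalized fluorescence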

[8] = inhibitors of larval lipid processing in zebrafish, primary screen, whole organism, PED6 fluorescence, gall bladder and intestine (AID 686;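 active = a full or partial loss of lipid-probe fluorescence in the fish gall bladder, intestine or both, judged by eye; inactive = no fluorescence loss, or compound toxic to the fish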;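 also: larvae 5 to 7 days old with five fish per well; signal comes from phospholipase A2 cleavage of quenched PED6 carried via bile; overnight exposure to compound and PED6 before scoring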); conditions: Zebrafish larvae PED6 lipid processing, fluorescence scoring; screened at 20 µM (by protocol)
Summary of the method: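 Also added: quenched phospholipase substrate PED6, 100 nM final, ingested by larvae; System: zebrafish larvae, 5-7 d; Quantity: 5 larvae per well; Compound: 20 µM single dose; Schedule: overnight compound and PED6 incubation; Read-out: visual per-well fluorescence inhibition score; Measured by: By-eye fluorescence microscopy; Medium: E3.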

[9] = loss of swimming-algae plug formation – whole organism, Chlamydomonas reinhardtii, WT vs cilia-less mutant, absorbance, 96-well, primary screen (AID 463189;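 active = inhibition at or above 50% relative to wild type and mutant plate controls; inactive = inhibition below 50%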;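 also: 0% = wild type cc124 cells in DMSO and 100% = ciliumless bld1 mutant cells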); conditions: Chlamydomonas reinhardtii gravitaxis, OD600 absorbance, 2 days; at 10 µM; stronger effect = higher value
[10] = measured here: cell density z-score
[11] = measured here: nuclear c-Myc green intensity z-score
[12] = measured here: nuclear pErk red intensity z-score, stronger effect = higher value

Row | SMILES | cell count [1] | inhibition [1] | inhibition [2] | nuclei count [2] | z-score [3, 10] | z-score [3, 11] | z-score [3, 12] | inhibition [4] | fluorescence slope [5] | NADPH fluorescence slope [6] | fluorescence slope [7] | outcome [8] | inhibition [9]
1 | N#C/C(C(=O)NCc1ccco1)=C1/SC(Cc2ccc(Cl)cc2)C(=O)N1c1ccccc1 (stereo not drawn) | 633 | -0.2% (inactive) | -35.3% (inactive) | 104% | 0.196 | -0.248 | -0.52 | -9.53% (inactive) | -0.428 (inactive) | -5.4e-05 (inactive) | 0.00683 (inactive) | inactive | 2.21% (inactive)
2 | CCN(CC)C(=O)C1CCN(c2ncnc3c2cnn3-c2ccc(C)cc2C)CC1 | 622 | -8.2% (inactive) | -52.3% (inactive) | 178% | 1.38 | -1.28 | 0.399 | 11.4% (inactive) | -0.416 (inactive) | -4.9e-05 (inactive) | 0.00727 (inactive) | inactive | 27.9% (inactive)
3 | Cc1ccc(OCC(O)CNS(=O)(=O)c2ccccc2C(=O)O)cc1 (stereo not drawn) | 625 | -11.3% (inactive) | -18.3% (inactive) | 152% | 0.248 | 0.991 | -0.853 | 21.4% (inactive) | -0.412 (inactive) | -2.6e-05 (inactive) | 0.00639 (inactive) | inactive | -7.23% (inactive)
4 | Cn1cccc1/C=N/n1cnnc1 | 561 | 0.9% (inactive) | -164% (inactive) | 130% | 0.378 | -0.4 | -0.934 | -4.59% (inactive) | -0.452 (inactive) | -0.000125 (inactive) | 0.0051 (inactive) | inactive | -1.85% (inactive)
5 | O=C(O)c1ccc(C2CCCCC2)cn1 | 532 | 0.5% (inactive) | -129% (inactive) | 197% | -1.16 | 0.871 | -1.14 | 3.97% (inactive) | -0.444 (inactive) | -4.4e-05 (inactive) | 0.00555 (inactive) | inactive | -1.91% (inactive)
6 | Cn1c(NCc2cccnc2)nc2c1c(=O)n(Cc1ccccc1F)c(=O)n2C | 696 | 3% (inactive) | -201% (inactive) | 167% | 0.699 | -0.869 | 1.16 | 11.9% (inactive) | -0.51 (inactive) | -6e-05 (inactive) | 0.00566 (inactive) | inactive | 18.1% (inactive)
7 | Nc1nnnn1/N=C/c1ccco1 | 510 | -4% (inactive) | -8.3% (inactive) | 90.4% | 0.476 | 0.245 | -0.718 | 11% (inactive) | -0.502 (inactive) | -4.9e-05 (inactive) | 0.00713 (inactive) | inactive | -6.14% (inactive)
8 | O=C(CN1C(=O)c2ccccc2C1=O)OCN1C(=O)c2ccccc2C1=O | 494 | -4.5% (inactive) | -52.7% (inactive) | 125% | 0.289 | 0.0514 | -0.238 | 3.97% (inactive) | -0.348 (inactive) | -2.7e-06 (inactive) | 0.00658 (inactive) | inactive | -6.56% (inactive)
9 | C=CCn1c(-c2ccc(OC)c(OC)c2)n[nH]c1=S | 515 | -3.9% (inactive) | 9.4% (inactive) | 150% | 0.455 | -1.23 | -0.521 | 5.95% (inactive) | -0.338 (inactive) | -3.6e-05 (inactive) | 0.00705 (inactive) | inactive | 30.5% (inactive)
10 | N#Cc1cccc(-n2c(-c3ccccc3)nnc2-c2ccccc2)c1C#N | 587 | -2.7% (inactive) | -7.1% (inactive) | 99.3% | -3.17 | 1.25 | 1.22 | -7.86% (inactive) | -0.508 (inactive) | -6.3e-05 (inactive) | 0.00624 (inactive) | inactive | 6.01% (inactive)
11 | N#Cc1nc(COc2ccc(Cl)cc2)oc1N1CCN(Cc2ccccc2)CC1 | 489 | -3% (inactive) | -24.2% (inactive) | 139% | -0.636 | 0.047 | 1.31 | -2.29% (inactive) | -0.411 (inactive) | -5.4e-05 (inactive) | 0.00907 (inactive) | inactive | 3.53% (inactive)
12 | CC(=O)C1=C(O)C(=O)N(c2ccc(S(N)(=O)=O)cc2)C1c1ccccc1F (stereo not drawn) | 382 | -5.4% (inactive) | 14.5% (inactive) | 138% | -0.839 | -1.6 | 0.715 | 11.9% (inactive) | -0.476 (inactive) | -0.000111 (inactive) | 0.00408 (inactive) | inactive | -4.73% (inactive)
13 | CC1(C)Cc2c(c(N3CCOCC3)nc3sc4c(NCc5ccco5)nnnc4c23)CS1 | 504 | -8.4% (inactive) | -6.5% (inactive) | 116% | 1.05 | -0.977 | 0.343 | 19.8% (inactive) | -0.419 (inactive) | -5e-06 (inactive) | 0.00933 (inactive) | inactive | 15.9% (inactive)
14 | CCCCCOc1ccc(C(=O)NCC(=O)NCC(=O)OCC)cc1 | 715 | 9.7% (inactive) | -113% (inactive) | 150% | -0.426 | -0.0633 | -0.949 | 1.63% (inactive) | -0.417 (inactive) | -6e-05 (inactive) | 0.00389 (inactive) | inactive | -5.95% (inactive)
15 | CC1CCN(c2ncnc3c2cnn3Cc2ccc(Cl)cc2)CC1 | 549 | -8.1% (inactive) | 2.1% (inactive) | 135% | -0.011 | 0.63 | 0.724 | 13.9% (inactive) | -0.348 (inactive) | -1.7e-05 (inactive) | 0.00585 (inactive) | inactive | 4.22% (inactive)
16 | COC(=O)c1ccc(C2/C(=C(\O)c3ccc(OC)c(C)c3)C(=O)C(=O)N2c2cc(C)on2)cc1 (stereo not drawn) | 664 | -16.1% (inactive) | -48.1% (inactive) | 165% | -1.19 | 0.297 | 0.0353 | -1.12% (inactive) | -0.444 (inactive) | -3.1e-05 (inactive) | 0.00525 (inactive) | inactive | 16.4% (inactive)
17 | CN(C)CCOC(=O)Cc1ccc(Cl)cc1 | 622 | -6.2% (inactive) | -90.8% (inactive) | 83.6% | 1.56 | -0.995 | -0.341 | 12.8% (inactive) | -0.539 (inactive) | -4.8e-05 (inactive) | 0.00854 (inactive) | inactive | 35.4% (inactive)
18 | COc1ccc2c(c1OC)C(=O)OC2c1c(O)nc(SC)n(-c2ccccc2)c1=O (stereo not drawn) | 494 | 4.1% (inactive) | -192% (inactive) | 115% | 1.24 | 1.53 | -0.802 | 29.7% (inactive) | -0.39 (inactive) | -6.5e-05 (inactive) | 0.00866 (inactive) | inactive | -18.2% (inactive)
19 | COC(=O)c1[nH]c(C)c(/C(O)=C2\C(=O)C(=O)N(CCN3CCOCC3)C2c2ccccc2OC)c1C (stereo not drawn) | 610 | -6% (inactive) | -13.3% (inactive) | 168% | -1.87 | 0.251 | -0.629 | -7.28% (inactive) | -0.491 (inactive) | -0.000142 (inactive) | 0.00635 (inactive) | inactive | 5.11% (inactive)
20 | O=C1C=C(N2CCN(C3=CC(=O)CCC3)CC2)CCC1 | 493 | -0.4% (inactive) | 4.1% (inactive) | 100% | -1.82 | 2.6 | 0.89 | -0.233% (inactive) | -0.469 (inactive) | -6.9e-05 (inactive) | 0.00636 (inactive) | inactive | -18.9% (inactive)
21 | COc1ccc(OC)c(C2C(C(=O)c3sc(C)nc3C)=C(O)C(=O)N2CCN2CCOCC2)c1 (stereo not drawn) | 369 | 2.2% (inactive) | 35.1% (inactive) | 148% | -0.927 | -0.477 | 2.22 | -4.78% (inactive) | -0.46 (inactive) | -0.000134 (inactive) | 0.00498 (inactive) | inactive | 14.2% (inactive)
